Source: PubChem BioAssay
GASC1 inh = inhibitors of human demethylase GASC-1 KDM4C; inhibition, % at 12.5 µM; Q9H3R0; GST-KDM4C 2-372, H3K9me3 peptide, LANCE TR-FRET; actives 0.15% (n = 96,000); AID 720574;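 active = mean replicate inhibition above about 25%, with at least 55% of replicates also reaching it, limit read from the data, passing the limit was not always enough; inconclusive = only one of those two conditions met; inactive = neither condition met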
Target sequence (Q9H3R0 2-372 limits assumed): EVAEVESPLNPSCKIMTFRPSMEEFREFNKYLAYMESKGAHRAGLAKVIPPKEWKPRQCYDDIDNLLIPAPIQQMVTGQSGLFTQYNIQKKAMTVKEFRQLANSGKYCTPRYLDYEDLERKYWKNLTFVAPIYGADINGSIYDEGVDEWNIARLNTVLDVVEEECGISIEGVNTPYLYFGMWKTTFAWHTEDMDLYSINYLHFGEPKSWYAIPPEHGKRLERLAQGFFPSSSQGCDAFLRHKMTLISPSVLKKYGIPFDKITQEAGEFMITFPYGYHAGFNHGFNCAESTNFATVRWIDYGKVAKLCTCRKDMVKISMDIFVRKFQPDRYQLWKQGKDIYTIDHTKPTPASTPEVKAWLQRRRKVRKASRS
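System: N-terminal GST-fused human GASC-1 (KDM4C) fragment, residues 2-372 / Amount: 10 nM GST-KDM4C in enzyme reaction / Also added: H3K9me3 peptide with Fe(II)/2OG / Times: 30 min demethylation and 1 h detection at room temperature / Signal: LANCE TR-FRET / Read-out basis: Fall in 671/618 emission ratio as inhibition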
T cruzi growth = inhibitors of T. cruzi proliferation; AID 624255; inhibition, % at 8.34 µM; actives 5.9% (n = 77,000); T. cruzi beta-gal in NIH3T3, GalScreen luminescence, 90 h;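 active = mean inhibition above about 93%, with at least 55% of replicates each passing it, limit read from the data, passing the limit was not always enough; inconclusive = only one of those two conditions holds; inactive = neither condition holds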
IDH1 mut inh = blocks human IDH1 R132H reductase activity; diaphorase/resazurin fluorescence, 60 min; inhibition, % at 10 µM; actives 0.18% (n = 70,000); AID 624101; in the data active = inhibition above about 34%; inconclusive = no clear call, values can overlap the other calls; inactive = below about 11%;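 note: 0% = DMSO and 100% = no enzyme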
Pf Dd2 inh = blocks growth of Plasmodium falciparum Dd2 parasites; P. falciparum Dd2 growth, SYBR Green, 72 h; active compounds read low; AID 1159554; activity change, % at 10 µM; actives 2.3% (n = 94,000); in the data active = activity change below about -80%; inconclusive = no clear call, values can overlap the other calls
Active calls of the source: *; u = inconclusive; x = not tested or not shown; ! = a repeat was not active. The list is not random: actives were taken first. Their share in the collection is about 5.9%.

SMILES	GASC1 inh	T cruzi growth	IDH1 mut inh	Pf Dd2 inh
C[C@H]1CCCCO[C@H](CN(C)CC2CCCCC2)[C@@H](C)CN([C@@H](C)CO)C(=O)c2cc(NC(=O)Nc3ccccc3)ccc2O1	-1	82	x	-73
COc1ccccc1CN1C[C@@H]2N[C@H](C1)C2c1ccc(-c2ccc(C#N)cc2)cc1 (some centres not stated)	0	x	x	-82*!
C/C=C/c1ccc2c(c1)[C@@H]1[C@@H](CCN1S(=O)(=O)c1ccccc1C)[C@H](CO)N2	-2	x	x	-86*
C/C=C/c1ccc2c(c1)O[C@@H](CN(C)C(=O)Nc1ccc(OC)cc1)[C@@H](C)CN([C@@H](C)CO)S2(=O)=O	1	47	0	-30
C[C@H]1CN([C@@H](C)CO)S(=O)(=O)c2ccc(C#CC3CC3)cc2O[C@@H]1CN(C)Cc1cccc(F)c1	1	x	-2	-23
CCNC(=O)C[C@@H]1CC[C@@H]2[C@@H](COc3ccc(NC(=O)c4ccc5c(c4)OCO5)cc3C(=O)N2C)O1	-1	27	x	-11
Cc1ccc(S(=O)(=O)Nc2cccc3c2O[C@H](CN(C)Cc2ccc(C(=O)Nc4ccccc4N)cc2)[C@@H](C)CN([C@@H](C)CO)C3=O)cc1	0	x	0	-74
C[C@@H]1CN([C@H](C)CO)C(=O)c2cccc(NC(=O)c3nc4ccccc4s3)c2O[C@H]1CN(C)C(=O)Nc1ccc2c(c1)OCO2	-1	59	x	-82*
COc1ccc(S(=O)(=O)N(C)C[C@H]2OCc3ccccc3-c3c(n(C)c4ccccc34)C(=O)N([C@@H](C)CO)C[C@H]2C)cc1	-1	83	0	-83*
C[C@@H]1CN([C@H](C)CO)S(=O)(=O)c2ccc(/C=C/c3ccccc3)cc2O[C@H]1CN(C)Cc1cccnc1	6	x	x	-86*
C[C@@H]1CCCCO[C@H](CN(C)Cc2ccc(Cl)c(Cl)c2)[C@@H](C)CN([C@H](C)CO)C(=O)c2cc(NC(=O)CCCCCC(=O)Nc3ccccc3N)ccc2O1	-1	x	0	-90*
C[C@H](CO)N1C[C@H](C)[C@@H](CN(C)Cc2ccncc2)Oc2cc(C3=CCCC3)ccc2S1(=O)=O	1	87	48*	34
Cc1cccc(NC(=O)CSc2nnc3n(C)c4ccccc4n23)c1	x	x	0	x
COc1ccccc1CNC(=O)C[C@H]1C[C@H]2c3cc(NC(=O)Cc4ccncc4)ccc3O[C@H]2[C@@H](CO)O1	-1	-27	0	-82*
C[C@H](CO)N1C[C@H](C)[C@H](CN(C)Cc2ccccc2)Oc2ncc(Br)cc2C1=O	-1	15	17	1
COc1ccccc1C#Cc1cnc2c(c1)C(=O)N([C@@H](C)CO)C[C@H](C)[C@H](CN(C)C)O2	29*	75	-1	-25
O=C(O)CCCCCCC(=O)N/N=C/c1ccoc1	x	x	0	x
C[C@H](CO)N1C[C@H](C)[C@H](CN(C)Cc2ccc(C(F)(F)F)cc2)Oc2c(NC(=O)Nc3ccccc3)cccc2C1=O	2	14	2	-4
C[C@H]1CN([C@@H](C)CO)C(=O)Cc2cc(NC(=O)Cc3cn(C)c4ccccc34)ccc2O[C@H]1CN(C)C(=O)Nc1cccc2ccccc12	-1	29	-1	-33
C[C@@H]1CCCCO[C@@H](CN(C)S(=O)(=O)c2ccc(Cl)cc2)[C@@H](C)CN([C@@H](C)CO)C(=O)c2cc(NC(=O)Nc3cccc4ccccc34)ccc2O1	0	59	x	-75
Cc1noc(C)c1C(=O)N(C)C[C@@H]1OCc2ccccc2-c2ccccc2C(=O)N([C@@H](C)CO)C[C@H]1C	1	67	x	26
O=C(C[C@@H]1CC[C@H]2[C@@H](COC[C@@H](O)CN2S(=O)(=O)c2ccccc2)O1)NCc1ccc2c(c1)OCO2	-1	-6	x	-16
CCC(=O)N1CCC2(CC1)CN(Cc1ccc(Cl)cc1)[C@H](CO)c1[nH]c3cc(OC)ccc3c12	-2	x	x	-88*
C[C@@H]1CN([C@H](C)CO)C(=O)c2ccccc2-c2ccccc2CO[C@@H]1CN(C)Cc1ccc(C(F)(F)F)cc1	-1	x	x	-87*
COc1ccc(C#Cc2ccc3c(c2)[C@H]2[C@H](CCN2C(=O)c2ccccn2)[C@H](CO)N3)cc1	-2	x	x	-88*
SMILES	GASC1 inh	T cruzi growth	IDH1 mut inh	Pf Dd2 inh
Cc1ccccc1S(=O)(=O)N1[C@@H](C#N)[C@@H](c2ccc(-c3ccc(F)cc3)cc2)[C@@H]1CO	-3	107*	x	-13
COc1ccc2c3c([nH]c2c1)[C@@H](CO)N(Cc1ccccc1)CC31CCN(C(=O)c2cccnc2)CC1	0	x	x	-90*
C[C@@H]1CN([C@H](C)CO)C(=O)c2cc(NS(=O)(=O)c3ccc(F)cc3)ccc2O[C@H]1CN(C)C(=O)Nc1ccccc1	0	-36	x	16
C[C@H]1CN([C@@H](C)CO)C(=O)c2cc(NS(=O)(=O)c3cccs3)ccc2O[C@H]1CN(C)Cc1ccc(Cl)c(Cl)c1	9	50	-1	-1
COc1ccc2c3c([nH]c2c1)[C@H](CO)N(Cc1cc(F)ccc1F)CC31CCN(C(=O)C2CCC2)CC1	3	x	x	-88*
C[C@@H]1CCCCO[C@@H](CN(C)Cc2ccc(C(F)(F)F)cc2)[C@@H](C)CN([C@@H](C)CO)C(=O)c2cc(NC(=O)Nc3ccccc3)ccc2O1	0	75	0	19
C[C@@H]1CCCCO[C@@H](CN(C)S(=O)(=O)c2ccc(F)cc2)[C@H](C)CN([C@H](C)CO)C(=O)c2cc(NS(=O)(=O)c3ccc(F)cc3)ccc2O1	0	86	-1	-48
C[C@H](CO)N1C[C@H](C)[C@H](CN(C)Cc2cccnc2)OCc2ccccc2-c2c(n(C)c3ccccc23)C1=O	2	71	x	-23
CCCNC(=O)N1CC2(CN(C(=O)C3CCC3)C2)c2c([nH]c3cc(OC)ccc23)[C@@H]1CO	-1	x	x	-84*
C/C=C/c1ccc([C@@H]2[C@@H](CO)N3CCCCN(C(=O)Nc4cc(F)ccc4F)C[C@@H]23)cc1	-2	79	x	-43
C[C@H]1CN([C@@H](C)CO)S(=O)(=O)c2ccc(C#Cc3ccccc3F)cc2O[C@H]1CN(C)C(=O)c1ccc2c(c1)OCO2	3	x	x	-88*
C[C@H]1CN([C@@H](C)CO)C(=O)Cc2cc(NC(=O)Cc3ccccc3)ccc2O[C@H]1CN(C)Cc1ccc(C(=O)Nc2ccccc2N)cc1	0	x	1	-86*
O=C(NC[C@@H]1CC[C@H]2[C@H](CN2Cc2cc(-c3ccccc3)on2)O1)c1ccc2c(c1)OCO2	x	x	x	-90*
